The source of these data is ChEMBL document CHEMBL1138243, “Design of mechanism-based inhibitors of transthyretin amyloidosis: studies with biphenyl ethers and new structural templates” (J Med Chem, 2007).

Where “and” joins values, the source holds several entries; their conditions need not be identical. Equal values may be shown once.

The target in assay [1] is T1, Transthyretin (Homo sapiens, UniProt P02766). Nature of the assay: Inhibition of transthyretin fibril formation at pH 4.4 at 100 uM. The format is functional. Put shortly: (§1)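 Library screen of acid-mediated TTR fibril formation at pH 4.4 with inhibitor at 100 µM. TTR was at 7.2 µM.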
In assay [2] the target is T1, Transthyretin. Nature of the assay: Inhibition of transthyretin amyloidosis assessed as fibril formation pH 4.4 at 100 uM. The format is functional. Put shortly: as §1

As to `Cc1nc2c(ccc3ccccc32)c(O)c1CN1CCOCC1`, the inhibition – broadly, the percentage by which the read-out fell short of the control – in assay [1] stood at 30.4%. In addition, in assay [2], the percent fibril formation relative to control stood at 69.6%. The corresponding values for `O=[N+]([O-])c1ccc(Cl)cc1Sc1nc2ccccc2s1` are 91.8% and 8.2%. Turning to `O=C(CSc1nccn1-c1cccc(Cl)c1)Nc1cccc2ccccc12`, in assay [1], the inhibition stood at 0%. In addition, the percent fibril formation relative to control in assay [2] was found to be 122%.

Consider `O=C(NC1CC1)c1cc(Sc2cccc(Cl)c2)nc2ccccc12`, for which, in assay [1], the inhibition was determined as 58.2%. Also, the percent fibril formation relative to control in assay [2] amounted to 41.8%.

In assay [1], `O=C(O)C1CSC(c2ccc(O)cc2)N1` (stereo not given) registered an inhibition of 0%. Moreover, the percent fibril formation relative to control in assay [2] was 120%. The corresponding values for `O=C(NCc1ccco1)c1cc(Sc2cccc(Cl)c2)nc2ccccc12` are 39.3% and 60.7%. The corresponding values for `O=C1OC(/C=C/c2ccc(Cl)cc2Cl)=NC/1=C\c1cccs1` are 0% and 294%. For the molecule `O=C(O)C1CSC(c2c(F)cccc2Cl)N1` (stereo not given), in assay [1], the inhibition worked out at 79.7%. In addition, the percent fibril formation relative to control in assay [2] amounted to 20.3%. For the molecule `O=C(Nc1c2c(nn1-c1ccc(F)cc1)C[S+]([O-])C2)c1ccccc1F` (stereo not given), the inhibition in assay [1] was found to be 0%. In addition, the percent fibril formation relative to control in assay [2] came out at 104%.

The molecule `COc1ccc(/C=C2\SC(=S)N(c3ccc(O)cc3)C2=O)cc1` registered an inhibition in assay [1] of 0%. The percent fibril formation relative to control in assay [2] came to 281%.

For the molecule `O=C(O)c1cccc(-c2ccc(/C=C3/SC(=S)N(c4cccc(C(F)(F)F)c4)C3=O)o2)c1`, the inhibition in assay [1] worked out at 0%. Further, in assay [2], the percent fibril formation relative to control is 449%. The corresponding values for `CCCCN(CC)Cc1c(C)nc2ccc(Cl)cc2c1O` are 20.3% and 79.7%. `O=c1c2sccc2n(Cc2ccc(F)cc2Cl)c(=O)n1-c1cc(F)ccc1F` had an inhibition in assay [1] of 0%. Moreover, the percent fibril formation relative to control in assay [2] was 117%. The corresponding values for `O=C(NC(c1cccc([N+](=O)[O-])c1)c1cc(Cl)c2cccnc2c1O)c1cccnc1` (stereo not given) are 27.2% and 72.8%. The corresponding values for `O=C1CCCC2=C1C(c1cccc(O)c1)NC(=S)N2` (stereo not given) are 0% and 106%. The corresponding values for `Cc1ccsc1/C=c1\sc2nc(-c3cccs3)nn2c1=O` are 22.3% and 77.8%. In assay [1], `CCOC(=O)c1sc(=S)n(-c2ccc(Br)cc2)c1N` yielded an inhibition of 0%. Besides, in assay [2], the percent fibril formation relative to control worked out at 164%.

In the case of `Cc1ccn2c(Nc3ccccc3C)c(-c3ccc(O)cc3)nc2c1`, in assay [1], the inhibition is 0%. The percent fibril formation relative to control in assay [2] was 130%.

`O=C(Nc1c2c(nn1-c1cccc(Cl)c1)C[S+]([O-])C2)c1ccccc1F` (stereo not given): the inhibition in assay [1] worked out at 10.4%. In addition, the percent fibril formation relative to control in assay [2] was 89.5%. The corresponding values for `COc1cccc(C(=O)NC(c2ccccc2)c2cc(Cl)c3cccnc3c2O)c1` (stereo not given) are 65.3% and 34.7%.

Turning to `CCOC(=O)c1c(N)sc(C(=O)NC2CCCCC2)c1C`, in assay [1], the inhibition worked out at 41.9%. The percent fibril formation relative to control in assay [2] stood at 58.1%.

Turning to `Cc1nc2c(ccc3ccccc32)c(O)c1CN(C)Cc1ccccc1`, the inhibition in assay [1] was 0%. The percent fibril formation relative to control in assay [2] was 105%. In turn, `CCc1ccccc1NC(=S)N(CCN(C)C)Cc1cccs1` came in with an inhibition in assay [1] of 0%. Moreover, the percent fibril formation relative to control in assay [2] was found to be 108%. For the molecule `Cn1ncc(/N=C/c2ccccc2O)c1C(=O)N1CCOCC1`, in assay [1], the inhibition was determined as 50%. Besides, the percent fibril formation relative to control in assay [2] was determined as 50%. In turn, `Cc1ccc2nc(Nc3nc(O)c4ccccc4n3)nc(C)c2c1` showed an inhibition in assay [1] of 31.1%. Moreover, the percent fibril formation relative to control in assay [2] amounted to 68.9%.

As for `CCOC(=O)c1c(N)sc(C(=O)Nc2cc(C)cc(C)c2)c1C`, the inhibition in assay [1] came to 12.2%. The percent fibril formation relative to control in assay [2] turned out to be 87.8%. The corresponding values for `Oc1ccc(Nc2nc(-c3ccc(Cl)cc3)nc3ccccc23)cc1` are 4.06% and 96%. The corresponding values for `Nc1cc(O)nc(SCC(=O)N2CCOCC2)n1` are 0% and 112%. The corresponding values for `Cc1nc2c(C(=O)NCCC(C)C)cnn2c(O)c1Cc1ccccc1F` are 91.7% and -86.7%. In assay [1], `COc1ccccc1NC(=S)N(CCCN1CCCCCC1)Cc1cccs1` showed an inhibition of 0%. Besides, the percent fibril formation relative to control in assay [2] is 104%.

In the case of `Clc1ccccc1C1CC(c2cccs2)Nc2nnnn21` (stereo not given), in assay [1], the inhibition worked out at 100%. In assay [2], the percent fibril formation relative to control is 0%. The corresponding values for `Cc1ccccc1Nc1c(-c2ccc(Cl)s2)nc2ccc(Cl)cn12` are 0% and 306%.

`CCCCN(CC)Cc1c(C)nc2c(ccc3ccccc32)c1O` yielded an inhibition in assay [1] of 24.3%. Also, the percent fibril formation relative to control in assay [2] was 75.7%. As to `O=C1NC(=S)S/C1=C\c1ccc(-c2cc(Cl)ccc2Cl)o1`, the inhibition in assay [1] amounted to 0%. The percent fibril formation relative to control in assay [2] was found to be 286%.

In turn, `COC(=O)c1sc(=S)n(-c2ccc(Cl)c(Cl)c2)c1N` returned an inhibition in assay [1] of 15.6%. Further, the percent fibril formation relative to control in assay [2] was found to be 84.5%. Take `COc1ccc(C2NC(C(=O)O)CS2)cc1OC` (stereo not given): the inhibition in assay [1] turned out to be 0%. For the same molecule, the percent fibril formation relative to control in assay [2] is 129%. Take `O=C1OC(c2ccc(Cl)cc2Cl)=N/C1=C/c1ccc(Cl)c(Cl)c1`: in assay [1], the inhibition came out at 0%. Further, in assay [2], the percent fibril formation relative to control was found to be 138%. The corresponding values for `NN1C(=O)/C(=C\c2ccc(Cl)cc2)NC1=S` are 0% and 131%.

Turning to `O=C(O)C1CSC(c2ccc(Cl)cc2)N1` (stereo not given), in assay [1], the inhibition was 0%. For the same molecule, the percent fibril formation relative to control in assay [2] was determined as 142%. For `CSC1=NSC2=NC(=O)/C(=C\c3ccc[nH]3)C(=N)N12`, the inhibition in assay [1] was determined as 0%. Besides, the percent fibril formation relative to control in assay [2] came to 202%. The corresponding values for `Cc1nnc2c(Oc3ccc(Cl)cc3)nc3cc(Cl)ccc3n12` are 0% and 114%.

In the case of `NC(=O)CSc1ncc(-c2ccc(Cl)cc2)[nH]1`, the inhibition in assay [1] was found to be 60.8%. In assay [2], the percent fibril formation relative to control turned out to be 39.2%. The corresponding values for `O=C1/C(=C/c2ccc(Cl)cc2Cl)SC(=S)N1c1ccc(O)cc1` are 0% and 291%. The corresponding values for `O=C1/C(=C\c2cccc(O)c2)SC(=S)N1c1ccc(F)cc1` are 0% and 309%. Consider `Fc1ccccc1NC(=S)N(CCCN1CCOCC1)Cc1cccnc1`, for which the inhibition in assay [1] is 0.7%. For the same molecule, the percent fibril formation relative to control in assay [2] amounted to 99.3%. With `CSC1=NSC2=NC(=O)/C(=C\c3ccc(Cl)cc3)C(=N)N12`, the inhibition in assay [1] came out at 32.9%. Moreover, in assay [2], the percent fibril formation relative to control came to 67.1%. With `Cc1cc(C(=O)Nc2cc(Cl)ccc2O)no1`, the inhibition in assay [1] was 3.18% and 0%. In assay [1], `CCOc1cccc2c1OC(c1cccc(Cl)c1)N1N=C(c3cccs3)CC21` (stereo not given) showed an inhibition of 0%. On the same count and under the same terms, with `O=C(c1cnc(Nc2ccc(F)cc2)c2ccccc12)n1ccnc1` the figure was 0%.
